The source of these data is PMC7380323 (ACS chemical neuroscience, 2020).

In one data set the test system is κ-opioid receptor. The note with it: cited from earlier work.
Data set [1] relates to Mouse microglia. It counts as cell-based.
Data set [2] relates to Swiss Webster mice. The experiment in a line: Formalin test. It counts as in vivo, mouse. To be noted: 30 mg/kg orally. The essentials: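 Test compounds given orally four days before 2% formalin was injected into the right hind paw of Swiss Webster mice.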
The subject of data set [3] is immortalized mouse microglia cells. The data set can be described thus: Automated patch clamp, GABA current response in immortalized mouse microglia. The format is cell-based. In general terms: In patch-clamp work, channel activity is measured electrically.
In data set [4] the test system is HMC3 human microglia cells. It counts as cell-based. The note with it: −80 mV.
Data set [5] concerns immortalized human microglia cells. The data set can be described thus: Automated patch clamp, GABA current response in immortalized human microglia. It counts as cell-based.
In data set [6] the test system is Mouse microglia. The experiment in a line: Cell viability. It counts as cell-based. The note with it: for Cell viability (%) Mouse microglia 50 μM: CellTiter-Glo. (Cellular ATP, detected with luciferase, serves as a proxy for viable cell number.)
Data set [7] relates to RAW macrophages. The data set can be described thus: Cell viability. It counts as cell-based, mouse. To be noted: CellTiter-Glo.
The test system of data set [8] is RAW macrophages. The data set can be described thus: Inhibition of NO production. It counts as cell-based, mouse. To be noted: 24 h, IFNγ/LPS activated, 1 μM GABA. The essentials: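 RAW264.7 murine macrophages were grown in DMEM/high glucose with 10% heat-inactivated FBS, penicillin/streptomycin and Normocin at 37°C and 5% CO2, and passaged by scraping. […] After about 24 h at 37°C, nitrite in the supernatant was measured by Griess assay (absorbance 530 nm).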

The test system of data set [9] is Swiss Webster mice. The data set can be described thus: Rotarod test. It counts as in vivo, mouse. To be noted: 5 mg/kg. On the technique in general: In the rotarod test animals must keep their balance on a rotating rod.

Like-named read-outs stand apart in the source and are kept apart here.

For `CNC1=Nc2ccc(Cl)cc2C(c2ccccc2)=[N+]([O-])C1` [chlordiazepoxide], the “affinity for the κ-opioid receptor (in words)” value (from here on “affinity”) with κ-opioid receptor was “micromolar affinities”.

Take `Oc1ccc2c3c1O[C@H]1c4[nH]c5c(c4C[C@@]4(O)[C@@H](C2)N(CC2CC2)CC[C@]314)C[C@@]1(O)[C@H]2Cc3ccc(O)c4c3[C@@]1(CCN2CC1CC1)[C@H]5O4` [norbinaltorphimine]: in the data set with Mouse microglia [1] (antagonist 30 μM, 14 h), the “reversal of the NO effect of 50 μM MP-IV-010 by antagonist” value is “reversed”.

Turning to `CCOC(=O)c1ncn2c1CN(C)C(=O)c1cc(F)ccc1-2` [flumazenil], in the data set with Mouse microglia [1], the “reversal of the NO effect of 50 μM MP-IV-010 by antagonist” value was “did not reverse”.

Take `CC(C(=O)O)c1cccc(C(=O)c2ccccc2)c1` (stereo not drawn) [ketoprofen]: in the data set with Swiss Webster mice [2], the “antinociceptive effect in the formalin test compared with GL-IV-03 10 mg/kg” value is “similar”.

Consider `Cc1ncc2n1-c1ccc(Cl)cc1C(c1ccccc1F)=NC2` [midazolam], for which, in the data set on κ-opioid receptor, the “affinity” value is given as “micromolar affinities”.

Take picrotoxin: the “reversal of the NO effect of 50 μM MP-IV-010 by antagonist” value in the data set with Mouse microglia [1] (antagonist 50 μM, with GABA, 14 h) is recorded as “did not reverse”.

Regarding SM-21, in the data set on Mouse microglia [1] (antagonist 30 μM, 14 h), the “reversal of the NO effect of 50 μM MP-IV-010 by antagonist” value is reported as “no reversal”.

With `NCCCC(=O)O` [GABA, γ-aminobutyric acid], the “maximum current response for 1 mM GABA” value in [3] was determined as 1514 pA; in [5] it was 1245 pA. In addition, in the data set on Mouse microglia [1] (1 μM, Griess assay after 14 h), the “secreted NO levels of activated microglia” value is given as “no effect”. The “maximum negative current response for 1 mM GABA” value in [4] worked out at 746 pA.

Take `C[C@@H]1C[C@H]2[C@@H]3CCC4=CC(=O)C=C[C@]4(C)[C@@]3(F)[C@@H](O)C[C@]2(C)[C@@]1(O)C(=O)CO` [dexamethasone]: the “NO production of activated microglia” value with Mouse microglia [1] (100 nM, Griess assay after 14 h) is listed as “reduced NO production”. The “cytotoxicity / cell viability in the antagonist experiments (CellTiter-Glo)” value in the data set on Mouse microglia [6] (activated mouse microglia, concentrations as in the NO experiments) is on record as “without cell toxicity”.

Take `C#Cc1ccc2c(c1)C(c1ccccc1F)=N[C@H](C)c1c(C(=O)NC)ncn1-2` [MP-III-022]: in the data set on Mouse microglia [1], the “Inhibition of NO production (%) Mouse microglia 10 μM” value was found to be 36 ± 6% and the “Inhibition of NO production (%) Mouse microglia 50 μM” value came out at 60 ± 12%. Also, the “Cell viability (%) RAW macrophages 50 μM” value in the data set with RAW macrophages [7] was determined as 100 ± 11%. For the same compound, the “Cell viability (%) Mouse microglia 50 μM” value with Mouse microglia [6] worked out at 86 ± 2%. Moreover, the “Inhibition of NO production (%) RAW macrophages 10 μM” value with RAW macrophages [8] (10 μM) was determined as 9 ± 5%. Besides, the “Inhibition of NO production (%) RAW macrophages 50 μM” value in the data set with RAW macrophages [8] (50 μM) was found to be 51 ± 7%.

As to `CN1C(=O)CN=C(c2ccccc2)c2cc(Cl)ccc21` [diazepam], the “sedation on the rotarod” value with Swiss Webster mice [9] is recorded as “sedating”. The “affinity” value in the data set on κ-opioid receptor was “micromolar affinities”.

As for `C#Cc1ccc2c(c1)C(c1ccccn1)=NCc1c(-c3cnco3)ncn1-2` [KRM-II-81], the “Inhibition of NO production (%) Mouse microglia 50 μM” value in the data set with Mouse microglia [1] is recorded as 0 ± 1%. Also, the “Cell viability (%) Mouse microglia 50 μM” value in the data set on Mouse microglia [6] worked out at 100 ± 5%.

For the compound `CN1CCc2cc3c(cc2[C@H]1[C@@H]1OC(=O)c2c1ccc1c2OCO1)OCO3` [bicuculline], the “reversal of the NO effect of 50 μM MP-IV-010 by antagonist” value in the data set with Mouse microglia [1] (antagonist 100 μM, with GABA, 14 h) is given as “did not reverse”.
